Measured values pooled from the literature.
Each line is one published result; the experiments were not run side by side.
Target: Tyrosine-protein kinase Blk (BLK, Homo sapiens, UniProt P51451)

Compound	read-out	mode	technique	tested at	measurement	result
Cn1cncc1[C@](O)(COc1ccc(C#N)cc1-c1ccc(OC(F)(F)F)cc1)c1ccc(C#N)cc1	cell-free assay		competition with immobilised ligand	1 µM	remaining binding	90%
CC(C)(C)c1cc(C=C(C#N)C#N)cc(Br)c1O	enzyme activity	inhibitor		0.5 µM	remaining activity	97.9%
Cn1cc(-c2cccc(N3CCc4c(sc5c4CC(C)(C)C5)C3=O)c2CO)cc(Nc2ccncn2)c1=O	enzyme activity	inhibitor		1 µM	inhibition	-3%
COc1ncccc1-c1cnn2ccc(N3CCN(C(=O)OC(C)C)CC3)nc12	binding		competition with immobilised ligand	1 µM	remaining binding	100%
O=c1[nH]c2ccccc2n1C1CCN(Cc2ccc(-c3[nH]c4cc5ncnc5cc4nc3-c3ccccc3)cc2)CC1	cell-free assay			0.5 µM	remaining signal	106%
COc1cc(Nc2ncc(F)c(Nc3ccc4c(n3)NC(=O)C(C)(C)O4)n2)cc(OC)c1OC	binding		competition with immobilised ligand	10 µM	inhibition	100%
C#Cc1n[nH]c2c(-c3cn([C@@H](C)c4ccccc4)c(=O)[nH]c3=O)cc(F)cc12	enzyme activity	inhibitor		0.1 µM	inhibition	-5.4%
Cc1nn(C)cc1-c1nc2c(N3CCN(Cc4ccc(Cl)cc4)CC3)c(Cl)cnc2[nH]1	binding		competition with immobilised ligand	1 µM	remaining binding	100%
Cn1cc(-c2cc(F)cc(N3CCn4c(cc5c4CCCC5)C3=O)c2CO)cc(Nc2ccc(N3CCN(C4COC4)CC3)cn2)c1=O	enzyme activity	inhibitor		0.1 µM	inhibition	14%
C#Cc1n[nH]c2c(-c3cn([C@@H](C)c4ccccn4)c(=O)[nH]c3=O)cc(F)cc12	enzyme activity	inhibitor		0.1 µM	inhibition	-5.3%
Nc1ncc(-c2nc(N3CCOCC3)nc(N3CCOCC3)n2)c(C(F)F)n1	binding		competition with immobilised ligand	10 µM	remaining binding	70%
